pIC50: −log10 of the molar value. Several values for one entry are separate records, joined by “and”; a condition that tells them apart may be missing. Equal entries are not always repeated. Activity calls are given as the source filed them. No cut-off for these calls is given here.
How the values were obtained:
[1] = system: Nucleic Acid; test: Binding affinity to F-c-kit2-T G-quadruplex DNA assessed as change in melting temperature at 1 uM by FRET assay (reference value: 75 degC); format: nucleic-acid assay
Procedure, shortened: (§1)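 FRET melting of dual FAM/TAMRA-labelled oligonucleotide (0.2 μM), pre-annealed in K+ buffer (90 °C 5 min, slow cooling, 4 °C overnight), in 10 mM Tris-HCl pH 7.4, 60 mM KCl with ligand at 1 μM. Equilibrated 25 °C 5 min, then heated 1 °C/min to 95 °C; excitation 492 nm, emission 516 nm. ΔTm = Tm(DNA+ligand) − Tm(DNA).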

[2] = system: Nucleic Acid; test: Binding affinity to F22T G-quadruplex DNA assessed as decrease in melting temperature at 1 uM by FRET assay in presence of duplex DNA competitor ds26; format: nucleic-acid assay
Procedure, shortened: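 Competitive FRET melting: 0.2 μM F22T premixed with excess duplex ds26 (3 μM or 10 μM), ligand at 1 μM, in 10 mM Tris-HCl pH 7.4, 60 mM KCl. Heated 1 °C/min from 25 °C to 95 °C; ex 492/em 516 nm; ΔTm determined.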

[3] = system: human telomeric G-quadruplex DNA F21T (human); test: Binding affinity to F21T G-quadruplex DNA assessed as change in melting temperature at 1 uM by FRET assay (reference value: 60 degC)
[4] = system: c-myc G-quadruplex DNA F22T (human); test: Binding affinity to human F22T G-quadruplex DNA assessed as change in melting temperature at 1 uM by FRET assay (reference value: 78 degC)
[5] = system: Nucleic Acid; test: Binding affinity to F10T hairpin duplex DNA assessed as change in melting temperature at 1 uM by FRET assay (reference value: 64 degC)
[6] = system: Nucleic Acid; test: Binding affinity to F-c-kit1-T G-quadruplex DNA assessed as change in melting temperature at 1 uM by FRET assay (reference value: 54 degC); format: nucleic-acid assay; procedure, shortened: as §1
[7] = target: Nucleic Acid; test: Binding affinity to single-strand Pu27 oligonucleotide assessed as formation of G-quadruplex complex after 3 mins by PCR stop assay; format: nucleic-acid assay
Procedure, shortened: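 PCR stop assay: Pu27 with complementary Pu27rev (10 pmol each), 0.16 mM dNTP, 2.5 U Taq polymerase and ligand in 1× PCR buffer. Cycling 94 °C 3 min, then 35 cycles of 94 °C/58 °C/72 °C, 30 s each. Double-stranded product detected by electrophoresis; IC50 is the concentration inhibiting amplification by 50%.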

[8] = system: Nucleic Acid; test: Binding affinity to F22T G-quadruplex DNA assessed as change in melting temperature at 1 uM by FRET assay in presence of G-quadruplex DNA competitor c-kit1; format: nucleic-acid assay
Procedure, shortened: (§2)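 Competitive FRET melting: 0.2 μM F22T with ligand at 1 μM, without or with 3 μM or 10 μM unlabelled G-quadruplex competitor (c-kit1, c-kit2 or HTG21), in 10 mM Tris-HCl pH 7.4, 60 mM KCl. Heated 1 °C/min from 25 °C to 95 °C; ex 492/em 516 nm; ΔTm determined.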

[9] = system: Nucleic Acid; test: Selectivity ratio, K for F22T G-quadruplex DNA to K for human F21T G-quadruplex DNA; format: nucleic-acid assay
[10] = system: Nucleic Acid; test: Binding affinity to c-kit1 G-quadruplex DNA assessed as change in melting temperature by isothermal titration calorimetry; format: nucleic-acid assay
Procedure, shortened: (§3)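 ITC at 25 °C: preannealed G-quadruplex (5 μM) in cell, ligand (400 μM) in syringe, both in 10 mM Tris-HCl pH 7.4, 150 mM KCl, degassed. Thirty 10 μL injections at 4 min intervals. Heats of ligand dilution into buffer subtracted before fitting the integrated thermograms for K, ΔH, ΔS.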

[11] = system: Nucleic Acid; test: Selectivity ratio, K for F22T G-quadruplex DNA to K for c-kit2 G-quadruplex DNA; format: nucleic-acid assay
[12] = system: Nucleic Acid; test: Selectivity ratio, K for F22T G-quadruplex DNA to K for c-kit1 G-quadruplex DNA; format: nucleic-acid assay
[13] = system: Nucleic Acid; test: Binding affinity to HTG21 G-quadruplex DNA assessed as change in melting temperature by isothermal titration calorimetry; format: nucleic-acid assay; procedure, shortened: as §3
[14] = system: Nucleic Acid; test: Binding affinity to F22T G-quadruplex DNA assessed as change in melting temperature at 1 uM by FRET assay in presence of G-quadruplex DNA competitor c-kit2; format: nucleic-acid assay; procedure, shortened: as §2
[15] = system: Nucleic Acid; test: Binding affinity to F22T G-quadruplex DNA assessed as decrease in melting temperature at 1 uM by FRET assay in presence of G-quadruplex DNA competitor HTG21; format: nucleic-acid assay; procedure, shortened: as §2
[16] = system: Nucleic Acid; test: Binding affinity to Pu27 G-quadruplex DNA assessed as change in melting temperature by isothermal titration calorimetry; format: nucleic-acid assay; procedure, shortened: as §3
[17] = system: Nucleic Acid; test: Binding affinity to c-kit2 G-quadruplex DNA assessed as change in melting temperature by isothermal titration calorimetry; format: nucleic-acid assay; procedure, shortened: as §3

| ΔTm [1] | Activity [2] | ΔTm [3] | ΔTm [4] | ΔTm [5] | ΔTm [6] | pIC50 [7] | Activity [8] | Selectivity ratio [9] | K [10] | Selectivity ratio [11] | Selectivity ratio [12] | K [13] | Activity [14] | Activity [15] | K [16] | K [17] | SMILES |
| --- | --- | --- | --- | --- | --- | --- | --- | --- | --- | --- | --- | --- | --- | --- | --- | --- | --- |
| 5 °C | inactive | 3 °C | 2 °C | 0 °C | 10 °C | < 4.70 | – | – | – | – | – | – | – | – | – | – | O=C(/C=C/c1ccc2ncccc2c1)/C=C/c1ccc2ncccc2c1 |
| 1 °C | inactive | 4 °C | 1 °C | 0 °C | 1 °C | < 4.70 | – | – | – | – | – | – | – | – | – | – | CN1C/C(=C\c2ccc3ncccc3c2)C(=O)/C(=C/c2ccc3ncccc3c2)C1 |
| 6 °C | inactive | 7 °C | 7 °C | 0 °C | 14 °C | 4.90 | – | – | – | – | – | – | – | – | – | – | C[n+]1cccc2cc(/C=C3\C[N+](C)(C)C/C(=C\c4ccc5c(ccc[n+]5C)c4)C3=O)ccc21 |
| 0 °C | inactive | 0 °C | 2 °C | 0 °C | 1 °C | < 4.70 | – | – | – | – | – | – | – | – | – | – | O=C1/C(=C/c2ccc3ncccc3c2)CC/C1=C\c1ccc2ncccc2c1 |
| 0 °C | inactive | 0 °C | 2 °C | 0 °C | 1 °C | < 4.70 | – | – | – | – | – | – | – | – | – | – | O=C1/C(=C\c2ccc3ncccc3c2)CCC/C1=C/c1ccc2ncccc2c1 |
| 20 °C | inactive | 23 °C | 17 °C | 1 °C | 29 °C | 6.05 | 40% | 200 | 3.08 ×10⁵ /M | 25 | 25 | 3.61 ×10⁴ /M | 40% | Active | 8.05 ×10⁶ /M and 4.42 ×10⁴ /M | 1.27 ×10⁵ /M | C[n+]1cccc2cc(/C=C3\CC/C(=C\c4ccc5c(ccc[n+]5C)c4)C3=O)ccc21 |
| 12 °C | inactive | 10 °C | 9 °C | 0 °C | 17 °C | 5.96 | – | – | – | – | – | – | – | – | – | – | C[n+]1cccc2cc(/C=C3/CCC/C(=C/c4ccc5c(ccc[n+]5C)c4)C3=O)ccc21 |
| 17 °C | inactive | 17 °C | 13 °C | 0 °C | 24 °C | 6.15 | – | – | – | – | – | – | – | – | – | – | C[n+]1cccc2cc(/C=C/C(=O)/C=C/c3ccc4c(ccc[n+]4C)c3)ccc21 |
